The source of these data is the array DNA melting data of Ke et al. (doi:10.1101/2024.01.08.574731).

Series [1] is described as follows: folding enthalpy; higher = less favourable; fluorescence melt of hairpins on a sequencing array, two-state fit. The settings on record: sodium 0.088 M. The method in brief:
(§1)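 Bootstrapped two-state fits yielded melting temperature and folding enthalpy for library hairpins. Cy3 fluorescence, with annealed Cy3 and quencher oligos, was imaged on a sequenced MiSeq flow cell in 50 mM Na-HEPES pH 8.0, 25 mM NaCl in 2.5 °C steps up to 60 °C, and normalised to pre-quench Cy3 and to control constructs. Four replicates were combined by inverse variance, and fitted temperatures were raised by 9.35 °C to match UV melts.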

The nature of series [2]: melting temperature; fluorescence melt of hairpins on a sequencing array, two-state fit, raised by 9.35 °C to match UV melts. The settings on record: sodium 0.088 M. The method in brief: as §1

In the case of GGATGGGGAAACTCATCC (((((.(....).))))), the folding enthalpy in series [1] is -41 kcal/mol. For the same sequence, in series [2], the Tm was 49.2 °C.
Taken in the same sequence, the figures for CGTACGGAAACGTCTACG ((((((....)))..))) were -14.7 kcal/mol and 30.7 °C.
On to CGCGGATCGCTCCGCG ((((((....)))))), for which, in series [1], the folding enthalpy was -28.6 kcal/mol. Further, in series [2], the Tm was 69.2 °C.
For CCCAGGAAACTGGG (((((....))))), in that order: -20.4 kcal/mol and 54.3 °C.
For GCGGTGTCCGC ((((...)))), in that order: -23 kcal/mol and 58.2 °C.
In the case of GTGCTGGGAAACCAGCGC (.(((((....))))).), the folding enthalpy in series [1] is -29.5 kcal/mol. In addition, in series [2], the Tm stood at 61.6 °C.
Taken in the same sequence, the figures for GATCGAACGATCGATC ((((((....)))))) were -18.9 kcal/mol and 52.8 °C.
For GTACAAGGAAACTCGTAC ((((.((....)).)))), the folding enthalpy in series [1] is -22 kcal/mol. For the same sequence, in series [2], the Tm stood at 29.1 °C.
Taken in the same sequence, the figures for GGACTCCGAAAGGACTCC (((.(((....))).))) were -21.1 kcal/mol and 39.2 °C.
Taken in the same sequence, the figures for GGTGAAGGAAACTTCACC (((((((....))))))) were -42.6 kcal/mol and 63 °C.
Taken in the same sequence, the figures for GCGCAGCGAAAGCGACGC (((..((....))..))) were -15.8 kcal/mol and 57.6 °C.
On to GAGGTGGGAAACCACCCC (.(((((....))))).), for which, in series [1], the folding enthalpy was -10.7 kcal/mol. In addition, the Tm in series [2] worked out at 44.6 °C.
For GACAATCCGAAAGGAGTC (((..(((....)))))), in that order: -17.2 kcal/mol and 32.7 °C.
Taken in the same sequence, the figures for GCCGGTGGAAACACTGGC (((.(((....))).))) were -41.5 kcal/mol and 60 °C.
Taken in the same sequence, the figures for GCCTGCGAAAGCAGAGGC ((((((....)))..))) were -17.6 kcal/mol and 60.1 °C.
In the case of GTTAAGTCGAAAGACAAC (((..(((....)))))), the folding enthalpy in series [1] was -13.4 kcal/mol. Further, the Tm in series [2] came out at 27.8 °C.
Turning to GATCACCTAGTGATC ((((((...)))))), the folding enthalpy in series [1] was -34.8 kcal/mol. Besides, the Tm in series [2] was found to be 58.2 °C.
Regarding GGCCAGCCGAAAGGCGCC (((..(((....)))))), the folding enthalpy in series [1] is -13.4 kcal/mol. Further, the Tm in series [2] amounted to 55.1 °C.
For GATCTCATAGAGATC ((((((...)))))), in that order: -38.3 kcal/mol and 55.2 °C.
As to GCCTAGCGAAAGCTCGGC (((.(((....))).))), the folding enthalpy in series [1] was -39.4 kcal/mol. Moreover, the Tm in series [2] came out at 56.8 °C.
For GATCTCATCGGAGATC ((((((....)))))), the folding enthalpy in series [1] was -36.1 kcal/mol. Further, the Tm in series [2] was found to be 52.8 °C.
GTACCACGAAAGTGTTAC (((.(((....))).))): in series [1], the folding enthalpy is -24.1 kcal/mol. The Tm in series [2] came out at 39.2 °C.
For GATCGATGAATCGATC ((((((....)))))), in that order: -41.1 kcal/mol and 55.1 °C.
For GGCCTCCGAAAGGACGCC (((.(((....))).))), in that order: -37.2 kcal/mol and 53.6 °C.
On to GATCTTACCTAAGATC ((((((....)))))), for which, in series [1], the folding enthalpy is -40.2 kcal/mol. In addition, in series [2], the Tm worked out at 45 °C.
In the case of GTAGTCCGAAAGGATAC (((.(((....)))))), the folding enthalpy in series [1] is -15.8 kcal/mol. Further, in series [2], the Tm is 38 °C.
Taken in the same sequence, the figures for GATCCTTAAGAGGATC ((((((....)))))) were -38.1 kcal/mol and 50.9 °C.
For GTCGGCGGAAACACCGAC (((((.(....).))))), in that order: -37.9 kcal/mol and 55.3 °C.
Taken in the same sequence, the figures for GCAACGCGAAAGCGCGGC ((..(((....)))..)) were -14.8 kcal/mol and 48.1 °C.
In the case of GAGAGTGGAAACGCTTTC ((.((.(....).)).)), the folding enthalpy in series [1] was -9.25 kcal/mol. In addition, the Tm in series [2] was determined as 27.3 °C.
Taken in the same sequence, the figures for GGAACTGGAAACGGTTTC (.(((.(....).))).) were -17.9 kcal/mol and 30.4 °C.
For GATCGGACTACCGATC ((((((....)))))), in that order: -36.6 kcal/mol and 55.6 °C.
In the case of GTCAGGGGAAACCCCGAC (((.(((....))).))), the folding enthalpy in series [1] was -24.8 kcal/mol. The Tm in series [2] came out at 50.2 °C.
For GACGCTGGAAACAGCGCC (.(((((....))))).), in that order: -12.4 kcal/mol and 53 °C.
Taken in the same sequence, the figures for GCGTCAACGAAAGTTCGC (((..(((....)))))) were -27.6 kcal/mol and 45 °C.
Taken in the same sequence, the figures for GACTGCGAAAGCAACGTC ((((((....)))..))) were -15.2 kcal/mol and 38.8 °C.
Turning to GCACCGGGAAACTGGTGC (((((.(....).))))), the folding enthalpy in series [1] is -41 kcal/mol. In addition, the Tm in series [2] is 61.2 °C.
For GGAGGATCGAAAGATTCC (((..(((....)))))), in that order: -19.1 kcal/mol and 28.4 °C.
Taken in the same sequence, the figures for AGTAACTGAAAAGTTACT (((((((....))))))) were -32.3 kcal/mol and 51.6 °C.
Taken in the same sequence, the figures for GGCGGTTCGAAAGAAGCC (((..(((....)))))) were -16.6 kcal/mol and 41 °C.
Turning to GGTTTCGAAAGAAAAACC ((((((....)))..))), in series [1], the folding enthalpy was -23.4 kcal/mol. Moreover, the Tm in series [2] was determined as 33.6 °C.
Taken in the same sequence, the figures for GAAATCGGAAACGATTCC (.(((((....))))).) were -16.6 kcal/mol and 37.1 °C.
In the case of GGTAGAGGAAACCCTACC (((((.(....).))))), the folding enthalpy in series [1] was -33.4 kcal/mol. Further, the Tm in series [2] amounted to 38.2 °C.
For GCTACGCGAAAGCTTGGC ((.(.((....)).).)), in that order: -17.4 kcal/mol and 41.1 °C.
Taken in the same sequence, the figures for GGGTAACGAAAGTTTCCC (((.(((....))).))) were -43 kcal/mol and 50.3 °C.
Turning to GAAGGGGCGAAAGCCTTC (((..(((....)))))), the folding enthalpy in series [1] was -9.14 kcal/mol. For the same sequence, the Tm in series [2] is 35.2 °C.
For GCGTGGTCACGC ((((....)))), in that order: -26.3 kcal/mol and 57.5 °C.
On to GATCAGACACTGATC ((((((...)))))), for which the folding enthalpy in series [1] is -47.1 kcal/mol. Further, the Tm in series [2] turned out to be 48.6 °C.
Taken in the same sequence, the figures for GTTAGGGAAACCTAAC ((((((....)))))) were -30.8 kcal/mol and 48.4 °C.
On to GCACGCGAAAGCGGTTGC ((((((....)))..))), for which the folding enthalpy in series [1] was -13.3 kcal/mol. In addition, in series [2], the Tm was determined as 49.5 °C.
Taken in the same sequence, the figures for GCGCACGAAAGTGTTCGC ((((((....)))..))) were -22.1 kcal/mol and 48.2 °C.
As to GCGTCCGAAAGGATTCGC ((((((....)))..))), the folding enthalpy in series [1] was -26.9 kcal/mol. In series [2], the Tm came out at 47.1 °C.
Taken in the same sequence, the figures for GATCACATTGGTGATC ((((((....)))))) were -40.1 kcal/mol and 56.7 °C.
For GGCGGATCGAAAGATGCC (((..(((....)))))), in that order: -22.7 kcal/mol and 46.1 °C.
For GATCAATTGGTTGATC ((((((....)))))), in that order: -40.5 kcal/mol and 45.8 °C.
Regarding GGACTCGAAAGAGGTCC ((((((....))).))), the folding enthalpy in series [1] was -35.2 kcal/mol. Moreover, the Tm in series [2] amounted to 52.4 °C.
On to GCGTAGGGAAACCTGCGC (((.(((....))).))), for which the folding enthalpy in series [1] is -37.7 kcal/mol. In addition, in series [2], the Tm turned out to be 58.9 °C.
As to GATACCGAAAGGTACATC ((((((....)))..))), the folding enthalpy in series [1] is -10.4 kcal/mol. Also, the Tm in series [2] turned out to be 26.9 °C.
For CGCGGAACAGTCCGCG ((((((....)))))), in that order: -33.1 kcal/mol and 67.2 °C.
With GTGCTCGAAAGAGGCCAC ((((((....)))..))), in series [1], the folding enthalpy is -16 kcal/mol. Also, in series [2], the Tm is 35.9 °C.
Taken in the same sequence, the figures for GTGACAGCGAAAGCTCAC (((..(((....)))))) were -21.6 kcal/mol and 41.4 °C.
Regarding GTCGACGGAAACGTTGAC (((.(((....))).))), in series [1], the folding enthalpy was -45.5 kcal/mol. Moreover, the Tm in series [2] was 56.3 °C.
Taken in the same sequence, the figures for GTGGCTGGAAACAACCAC ((((.((....)).)))) were -34.4 kcal/mol and 45.8 °C.
For GACGGGGAAACCCGTC ((((((....)))))), in that order: -37.9 kcal/mol and 68 °C.
For the sequence GGCACCGGAAACGATGCC ((((.((....)).)))), the folding enthalpy in series [1] is -43.2 kcal/mol. Moreover, the Tm in series [2] was 52.9 °C.
Taken in the same sequence, the figures for GTCAACGAAAGTTACGAC ((((((....)))..))) were -16.4 kcal/mol and 34.5 °C.
Regarding GGCTACGGAAACATAGCC (((((.(....).))))), in series [1], the folding enthalpy was -28.8 kcal/mol. The Tm in series [2] stood at 43.8 °C.
For GATCGGTAGTCCGATC ((((((....)))))), in that order: -44.4 kcal/mol and 55.6 °C.
For GATCTAGATGTAGATC ((((((....)))))), in that order: -27.9 kcal/mol and 39.8 °C.
GCCCGGGCGAAAGCCGGC (((..(((....)))))): the folding enthalpy in series [1] was -12.5 kcal/mol. Also, in series [2], the Tm was 59.5 °C.
Taken in the same sequence, the figures for GATCTGAGTACAGATC ((((((....)))))) were -30.9 kcal/mol and 49.6 °C.
Taken in the same sequence, the figures for GATCGATTCGTCGATC ((((((....)))))) were -41.5 kcal/mol and 55.1 °C.
For GCAACCGAAAGGTATTGC ((((((....)))..))), in that order: -18.3 kcal/mol and 39.9 °C.
Take GTGCTTGGAAACAAGCGC (.(((((....))))).): in series [1], the folding enthalpy was -32.2 kcal/mol. Further, in series [2], the Tm was 61.3 °C.
